Laboratory results: ChEMBL document CHEMBL2331212 (Bioorg Med Chem, 2013)
“And” between values parts separate entries of the source, which are not always exact repeats. Identical values can stand only once. The source made the active and inactive calls. The rule behind the calls is not given here.

Columns and labels:
[1] = biological target: T1, D(4) dopamine receptor (Homo sapiens) (UniProt P21917); assay: Partial agonist activity at human D4.4 receptor expressed in CHO cells assessed as inhibition of forskolin-stimulated cAMP accumulation after 20 mins by luminescence assay relative to quinpirole; assay type: functional, cell-based
T1 sequence (whole entry): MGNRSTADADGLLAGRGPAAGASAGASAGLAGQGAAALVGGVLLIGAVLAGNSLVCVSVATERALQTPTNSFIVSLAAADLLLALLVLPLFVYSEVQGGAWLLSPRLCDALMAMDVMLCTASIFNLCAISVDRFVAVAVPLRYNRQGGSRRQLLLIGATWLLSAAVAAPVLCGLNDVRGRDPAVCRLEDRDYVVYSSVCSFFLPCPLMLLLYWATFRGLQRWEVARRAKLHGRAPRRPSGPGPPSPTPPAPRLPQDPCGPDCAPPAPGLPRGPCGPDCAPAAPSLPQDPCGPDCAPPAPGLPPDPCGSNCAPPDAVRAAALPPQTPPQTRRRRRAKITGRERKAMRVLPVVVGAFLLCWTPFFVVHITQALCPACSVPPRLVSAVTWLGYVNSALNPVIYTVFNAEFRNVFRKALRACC
How it was run: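 CHO cells expressing D4.4 were seeded 24 h ahead at 10,000 cells/well and washed with Krebs Ringer buffer, pH 7.4. Cells were exposed to graded compound concentrations with forskolin for 20 min at 25 °C. cAMP was read by cAMP-Glo luminescence, a PKA–luciferase readout. Quinpirole served as the reference full agonist. EC50 and Emax were taken from at least three experiments, each in triplicate.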

D(1A) dopamine receptor = D(1A) dopamine receptor (Bos taurus, UniProt Q95136); assay: Displacement of [3H]SCH23390 from dopamine D1 receptor in bovine striatum
How it was run: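 Bovine striatal homogenate was incubated with [3H]SCH 23390 and test compounds under the same binding conditions as the D2-family assays. Competition curves were fitted by sigmoid non-linear regression with logEC50 and Hill coefficient free. EC50 was converted to Ki by Cheng–Prusoff. Each experiment was run in triplicate.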

D(3) dopamine receptor = D(3) dopamine receptor (Homo sapiens, UniProt P35462); assay: Displacement of [3H]spiperone from human dopamine D3 receptor expressed in CHO cells; assay type: cell-based
D(2) dopamine receptor [2] = biological target: T2, D(2) dopamine receptor (Homo sapiens, UniProt P14416); assay: Displacement of [3H]spiperone from human dopamine D2short receptor expressed in CHO cells; assay type: cell-based
D(4) dopamine receptor = biological target: T3, D(4) dopamine receptor (Homo sapiens, UniProt P21917); assay: Displacement of [3H]spiperone from human dopamine D4.4 receptor expressed in CHO cells; assay type: cell-based
T3 sequence (P21917 whole entry): T1 sequence (whole entry)

D(2) dopamine receptor [3] = biological target: T2, D(2) dopamine receptor; assay: Displacement of [3H]spiperone from human dopamine D2long receptor expressed in CHO cells; assay type: cell-based
[4] = biological target: T1, D(4) dopamine receptor (Homo sapiens); assay: Antagonist activity at human D4.4 receptor expressed in CHO cells assessed as inhibition of quinpirole-induced reduction in cAMP accumulation after 20 mins by luminescence assay; assay type: functional, cell-based

Sequence of D(3) dopamine receptor (P35462 whole entry): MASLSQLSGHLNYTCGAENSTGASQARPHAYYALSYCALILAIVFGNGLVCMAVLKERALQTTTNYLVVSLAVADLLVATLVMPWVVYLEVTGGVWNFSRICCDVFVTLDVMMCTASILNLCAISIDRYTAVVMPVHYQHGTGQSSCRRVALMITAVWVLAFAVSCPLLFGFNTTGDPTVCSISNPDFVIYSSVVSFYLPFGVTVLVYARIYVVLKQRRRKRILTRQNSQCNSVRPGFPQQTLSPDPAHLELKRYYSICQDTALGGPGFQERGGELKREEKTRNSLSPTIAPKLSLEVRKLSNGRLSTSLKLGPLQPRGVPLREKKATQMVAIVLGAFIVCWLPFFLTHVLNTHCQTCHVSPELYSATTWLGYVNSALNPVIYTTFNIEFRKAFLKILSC
T2 sequence (P14416 whole entry): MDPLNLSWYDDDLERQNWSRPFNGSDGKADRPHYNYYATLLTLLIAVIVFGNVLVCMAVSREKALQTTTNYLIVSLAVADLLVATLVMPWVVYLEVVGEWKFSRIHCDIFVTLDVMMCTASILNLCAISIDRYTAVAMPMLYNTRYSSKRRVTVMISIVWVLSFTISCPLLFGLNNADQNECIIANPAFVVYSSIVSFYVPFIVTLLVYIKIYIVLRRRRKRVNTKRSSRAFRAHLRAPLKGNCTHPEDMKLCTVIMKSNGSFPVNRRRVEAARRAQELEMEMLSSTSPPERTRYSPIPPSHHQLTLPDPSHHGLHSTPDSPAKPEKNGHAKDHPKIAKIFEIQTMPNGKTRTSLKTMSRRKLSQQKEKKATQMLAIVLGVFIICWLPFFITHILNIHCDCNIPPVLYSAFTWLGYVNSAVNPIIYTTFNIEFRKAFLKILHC
Sequence of D(1A) dopamine receptor (Q95136 whole entry): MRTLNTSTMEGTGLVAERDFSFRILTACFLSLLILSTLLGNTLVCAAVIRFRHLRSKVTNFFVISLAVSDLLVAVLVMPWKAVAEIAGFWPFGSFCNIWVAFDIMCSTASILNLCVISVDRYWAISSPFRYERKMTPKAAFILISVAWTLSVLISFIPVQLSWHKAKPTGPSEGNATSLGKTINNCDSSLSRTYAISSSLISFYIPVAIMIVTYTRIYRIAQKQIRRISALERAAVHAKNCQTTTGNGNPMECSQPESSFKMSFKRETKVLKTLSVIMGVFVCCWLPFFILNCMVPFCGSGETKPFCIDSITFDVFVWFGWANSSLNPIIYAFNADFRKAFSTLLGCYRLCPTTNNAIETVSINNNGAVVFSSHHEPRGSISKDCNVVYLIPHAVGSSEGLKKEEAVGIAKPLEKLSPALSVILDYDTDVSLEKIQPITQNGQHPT

c1ccc(N2CCN(Cc3cnn(-c4ccccc4)c3)CC2)cc1
Efficacy [1]: 40% | Ki (D(1A) dopamine receptor): 1600 nM

c1ccc(-n2cc(CN3CCN(c4cc5ccc4CCc4ccc(cc4)CC5)CC3)cn2)cc1
Ki (D(3) dopamine receptor): 18 nM | Ki (D(2) dopamine receptor [2]): 28 nM | Ki (D(4) dopamine receptor): 45 nM | Ki (D(2) dopamine receptor [3]): 39 nM | Ki (D(1A) dopamine receptor): 2600 nM

NCCc1ccc(O)c(O)c1 [DOPAMINE]
Ki (D(1A) dopamine receptor): 440 nM

c1ccc(N2CCN(Cc3cnn(-c4cc5ccc4CCc4ccc(cc4)CC5)c3)CC2)cc1
Ki (D(3) dopamine receptor): 20 nM and 23 nM | inhibition [4]: Active | Efficacy [1]: 19% | Ki (D(2) dopamine receptor [2]): 33 nM and 240 nM | Ki (D(4) dopamine receptor): 2.5 nM and 4.5 nM | Ki (D(2) dopamine receptor [3]): 55 nM and 350 nM | Ki (D(1A) dopamine receptor): 1500 nM and 1700 nM
